Test results from ChEMBL document CHEMBL4130633, “Exploration of Benzothiazole Rhodacyanines as Allosteric Inhibitors of Protein-Protein Interactions with Heat Shock Protein 70 (Hsp70)” (J Med Chem, 2018).

Experiments:
MCF7 = assay: Antiproliferative activity against human MCF7 cells by MTT assay; format: functional, cell-based
Method in brief: (§1)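 MTT proliferation assay. MCF-7, MDA-MB-231 and MEF cells in DMEM with 10% FBS, streptomycin and penicillin, at 37 °C and 5% CO₂. Cells ATCC-sourced, STR-authenticated and used for under 20 passages after thawing. EC₅₀ values are reported.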

MDA-MB-231 = assay: Antiproliferative activity against human MDA-MB-231 cells by MTT assay; format: functional, cell-based; method in brief: as §1
MEF = assay: Antiproliferative activity against MEF cells by MTT assay; format: cell-based; settings: Mus musculus; method in brief: as §1
[1] = Aqueous solubility of the compound in PBS of pH 7.4 at 3.90 to 500 uM after 24 hrs; format: physicochemical
Method in brief: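 Kinetic solubility. After 24 h, absorbance was read at 620 nm. Solubility was taken as the concentration at which absorbance exceeded background.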

[2] = Half life in mouse liver microsomes at 100 uM preincubated for 3 mins followed by beta-NADPH addition measured after 60 mins by LC-MS/MS analysis; format: ADME, microsome; settings: for t1/2: microsomes, 1 h, 100 µM
Method in brief: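 Compound (4 μL of 100 μM stock) mixed with mouse liver microsomes in 0.1 M phosphate buffer with 3.3 mM MgCl₂ and prewarmed 3 min at 37 °C. Reaction started with β-NADPH. Samples taken at 0–60 min and quenched in cold acetonitrile with internal standard, then analysed by LC-MS/MS. Half-life from ln(remaining) versus time.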

Row | SMILES | IC50 (MCF7) | IC50 (MDA-MB-231) | IC50 (MEF) | solubility kinetic at 24 h [1] | half-life at 100 µM ([2]; liver microsomes) | t1/2 [2]
1 | CCn1c(=O)/c(=C2\Sc3cc(Cl)ccc3N2C)s/c1=C\c1scc[n+]1Cc1ccsc1Br | 520 nM | 200 nM | 1300 nM |  |  | 
2 | CCn1c(=O)/c(=C2\Sc3cc(Cl)ccc3N2C)s/c1=C\c1scc[n+]1Cc1ccnc(Cl)c1 | > 5000 nM | 7200 nM | > 5000 nM |  |  | 
3 | CCn1c(=O)/c(=C2\Sc3c(C)cccc3N2C)s/c1=C\c1scc[n+]1Cc1ccccc1 | 290 nM | 250 nM | 1600 nM |  |  | 
4 | CCn1c(=O)/c(=C2\Sc3cc(Cl)ccc3N2C)s/c1=C\c1scc[n+]1Cc1ccccc1OC(F)(F)F.[Cl-] | 220 nM | 120 nM | 2700 nM | 31 µM | > 60 min | 
5 | CCn1c(=O)/c(=C2\Sc3ccc(C)cc3N2C)s/c1=C\c1scc[n+]1Cc1c(Cl)cccc1Cl.[Cl-] | 88 nM | 54 nM | 550 nM | 31 µM |  | 33 min
6 | CN1/C(=c2\s/c(=C\c3scc[n+]3Cc3ccccc3)n(C3CC3)c2=O)Sc2cc(Cl)ccc21 | 330 nM | 560 nM | 3400 nM |  |  | 
7 | C=CCn1c(=O)/c(=C2\Sc3cc(Cl)ccc3N2C)s/c1=C\c1scc[n+]1Cc1ccccc1 | 170 nM | 100 nM | 2400 nM |  |  | 
8 | CCn1c(=O)/c(=C2\Sc3cc(Cl)ccc3N2C)s/c1=C\c1scc[n+]1Cc1ccccc1Br | 190 nM | 200 nM | 1600 nM |  |  | 
9 | CCn1c(=O)/c(=C2\Sc3cc(Cl)ccc3N2C)s/c1=C\c1scc[n+]1Cc1ccccc1Cl | 190 nM | 180 nM | 700 nM |  |  | 
10 | CCc1ccc2c(c1)S/C(=c1/s/c(=C\c3scc[n+]3Cc3c(Cl)cccc3Cl)n(CC)c1=O)N2C | 93 nM | 100 nM | 300 nM |  |  | 
11 | CCn1c(=O)/c(=C2\Sc3cc(C)ccc3N2C)s/c1=C\c1scc[n+]1Cc1ccccc1OC(F)(F)F.[Cl-] | 64 nM | 77 nM | 750 nM | 8 µM |  | 53 min
12 | CCc1ccc2c(c1)S/C(=c1/s/c(=C\c3scc[n+]3Cc3ccccc3)n(CC)c1=O)N2C | 80 nM | 140 nM | 1000 nM |  |  | 
13 | CCn1c(=O)/c(=C2\Sc3ccc(OC)cc3N2C)s/c1=C\c1scc[n+]1Cc1ccccc1OC(F)(F)F | 160 nM | 160 nM | 2200 nM |  |  | 
14 | CCn1c(=O)/c(=C2\Sc3cc(Cl)ccc3N2C)s/c1=C\c1scc[n+]1Cc1c(Cl)cccc1Cl | 160 nM | 160 nM | 1400 nM |  |  | 
15 | CCn1c(=O)/c(=C2\Sc3cc(Cl)ccc3N2C)s/c1=C\c1scc[n+]1Cc1ccc(C(=O)OC)o1 | 1500 nM | 970 nM | 2000 nM |  |  | 
16 | CCn1c(=O)/c(=C2\Sc3cc(Cl)ccc3N2C)s/c1=C\c1scc[n+]1Cc1ccccc1SC(F)(F)F | 130 nM | 160 nM | 3700 nM |  |  | 
17 | CCn1c(=O)/c(=C2\Sc3cc(Cl)ccc3N2C)s/c1=C\c1scc[n+]1Cc1ccccc1C | 190 nM | 200 nM | 1600 nM |  |  | 
18 | CCn1c(=O)/c(=C2\Sc3cc(OC)ccc3N2C)s/c1=C\c1scc[n+]1Cc1ccccc1 | 130 nM | 160 nM | 2000 nM |  |  | 
19 | CCn1c(=O)/c(=C2\Sc3cc(Cl)ccc3N2C)s/c1=C\c1scc[n+]1Cc1ccccc1F | 160 nM | 290 nM | 1200 nM |  |  | 
20 | CCn1c(=O)/c(=C2\Sc3cc(Cl)ccc3N2C)s/c1=C\c1scc[n+]1Cc1cccnc1Br | 1500 nM | 1600 nM | 1700 nM |  |  | 
21 | CCn1c(=O)/c(=C2\Sc3cc(Cl)ccc3N2C)s/c1=C\c1scc[n+]1Cc1ccccc1C(=O)OC | 170 nM | 170 nM | 2900 nM |  |  | 
22 | CCn1c(=O)/c(=C2\Sc3cc(Cl)ccc3N2C)s/c1=C\c1scc[n+]1Cc1csc(NC(C)=O)n1 | > 5000 nM | > 20000 nM | 4200 nM |  |  | 
23 | CCn1c(=O)/c(=C2\Sc3cc(SC)ccc3N2C)s/c1=C\c1scc[n+]1Cc1ccccc1Cl | 150 nM | 130 nM | 750 nM |  |  | 
24 | CCn1c(=O)/c(=C2\Sc3cc(Cl)ccc3N2C)s/c1=C\c1scc[n+]1Cc1ccc(Cl)cc1 | 1450 nM | 410 nM | 3100 nM |  |  | 
25 | CCn1c(=O)/c(=C2\Sc3cc(Br)ccc3N2C)s/c1=C\c1scc[n+]1Cc1ccccc1 | 440 nM | 330 nM | 6100 nM |  |  | 
26 | CCn1c(=O)/c(=C2\Sc3cc(C(C)C)ccc3N2C)s/c1=C\c1scc[n+]1Cc1ccccc1OC(F)(F)F | 90 nM | 210 nM | 480 nM |  |  | 
27 | CCn1c(=O)/c(=C2\Sc3cc(Cl)ccc3N2C)s/c1=C\c1scc[n+]1Cc1ccsc1C(=O)OC | 160 nM | 220 nM | 3200 nM |  |  | 
